SMILES strings stand for the structures. Some results are limits rather than exact numbers.

As a reminder, the CC50 is the concentration at which the toxic effect on the cells reaches its halfway point. A high value points to better tolerance by the cells.

One data set concerns HeLa. The experiment in a line: Antiproliferative activity against human HeLa cells after 12 hrs by MTT assay. Format: functional, cell-based.
Details: not given
Background: Formazan colour is commonly taken as a measure of viable cells.
`CS(=O)(=O)CCNCc1ccc(-c2ccc3ncnc(Nc4ccc(OCc5cccc(F)c5)c(Cl)c4)c3c2)o1` [LAPATINIB] returned an IC50 of 120 nM.

`CC(=O)N1N=C(c2ccc([N+](=O)[O-])cc2)CC1c1ccc(C(=O)OCCn2c([N+](=O)[O-])cnc2C)cc1` (stereo not given): the IC50 stood at 150 nM.

For `CC(=O)N1N=C(c2ccc(C)cc2)CC1c1ccc(C(=O)OC(C)Cn2c([N+](=O)[O-])cnc2C)cc1` (stereo not given), the IC50 amounted to 72100 nM.

The target of another data set is Receptor tyrosine-protein kinase erbB-2 (Homo sapiens, UniProt P04626). The experiment in a line: Inhibition of His-tagged human HER-2 cytoplasmic domain (676-1245 aa) (unknown origin) assessed as inhibition of autophosphorylation by TR-fluorometry.
Chain of Receptor tyrosine-protein kinase erbB-2 (P04626 whole entry, the tested form may be a part): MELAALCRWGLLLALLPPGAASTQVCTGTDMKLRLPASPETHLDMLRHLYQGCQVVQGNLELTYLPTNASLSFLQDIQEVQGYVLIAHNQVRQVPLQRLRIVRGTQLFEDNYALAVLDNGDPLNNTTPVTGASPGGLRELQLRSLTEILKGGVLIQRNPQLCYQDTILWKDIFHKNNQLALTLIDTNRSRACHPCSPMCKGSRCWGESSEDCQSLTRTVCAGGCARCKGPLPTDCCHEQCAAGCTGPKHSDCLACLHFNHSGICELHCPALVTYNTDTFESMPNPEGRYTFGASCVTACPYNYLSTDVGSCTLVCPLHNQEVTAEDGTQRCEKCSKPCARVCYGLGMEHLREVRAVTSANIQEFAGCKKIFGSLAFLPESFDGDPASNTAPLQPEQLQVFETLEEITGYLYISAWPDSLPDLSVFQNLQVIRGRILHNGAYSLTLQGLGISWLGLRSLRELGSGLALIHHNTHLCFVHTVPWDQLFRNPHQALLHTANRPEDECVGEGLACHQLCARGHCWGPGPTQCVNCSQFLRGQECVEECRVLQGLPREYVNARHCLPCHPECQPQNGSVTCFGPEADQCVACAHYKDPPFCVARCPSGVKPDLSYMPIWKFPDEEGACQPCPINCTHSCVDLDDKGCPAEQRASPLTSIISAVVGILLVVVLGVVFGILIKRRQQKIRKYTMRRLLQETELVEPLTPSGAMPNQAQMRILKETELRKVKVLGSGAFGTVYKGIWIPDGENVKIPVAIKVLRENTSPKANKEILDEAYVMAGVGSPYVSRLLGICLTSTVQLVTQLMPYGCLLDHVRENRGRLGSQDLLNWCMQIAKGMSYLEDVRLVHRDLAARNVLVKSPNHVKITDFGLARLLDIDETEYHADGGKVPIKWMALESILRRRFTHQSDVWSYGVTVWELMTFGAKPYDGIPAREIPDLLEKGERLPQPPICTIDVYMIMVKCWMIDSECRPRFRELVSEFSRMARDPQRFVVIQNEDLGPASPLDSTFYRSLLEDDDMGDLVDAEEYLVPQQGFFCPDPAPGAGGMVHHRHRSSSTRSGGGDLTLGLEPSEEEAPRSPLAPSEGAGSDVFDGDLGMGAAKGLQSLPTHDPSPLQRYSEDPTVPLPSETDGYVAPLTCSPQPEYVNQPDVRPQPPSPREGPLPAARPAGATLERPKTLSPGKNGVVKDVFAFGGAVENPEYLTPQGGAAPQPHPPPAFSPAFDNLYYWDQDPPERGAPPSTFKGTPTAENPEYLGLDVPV
Details: not given
For `CC(=O)N1N=C(c2ccc([N+](=O)[O-])cc2)CC1c1ccc(C(=O)OCCn2c([N+](=O)[O-])cnc2C)cc1` (stereo not given), the IC50 came out at 2.06 µM.

Take `CC(=O)N1N=C(c2ccc(C)cc2)CC1c1ccc(C(=O)OC(C)Cn2c([N+](=O)[O-])cnc2C)cc1` (stereo not given): the IC50 worked out at 18.9 µM.

The next data set relates to MCF7. The experiment in a line: Antiproliferative activity against human MCF7 cells after 12 hrs by MTT assay. The note with it: MCF7, 12 h. Format: functional, cell-based.
Turning to `CS(=O)(=O)CCNCc1ccc(-c2ccc3ncnc(Nc4ccc(OCc5cccc(F)c5)c(Cl)c4)c3c2)o1` [LAPATINIB], the IC50 came to 470 nM.

In turn, `CC(=O)N1N=C(c2ccc([N+](=O)[O-])cc2)CC1c1ccc(C(=O)OCCn2c([N+](=O)[O-])cnc2C)cc1` (stereo not given) yielded an IC50 of 1130 nM.

With `CC(=O)N1N=C(c2ccc(C)cc2)CC1c1ccc(C(=O)OC(C)Cn2c([N+](=O)[O-])cnc2C)cc1` (stereo not given), the IC50 was found to be 92100 nM.

A further data set relates to HepG2. The experiment in a line: Antiproliferative activity against human HepG2 cells after 12 hrs by MTT assay. The note with it: HepG2, 12 h. The format is functional, cell-based.
Take `CS(=O)(=O)CCNCc1ccc(-c2ccc3ncnc(Nc4ccc(OCc5cccc(F)c5)c(Cl)c4)c3c2)o1` [LAPATINIB]: the IC50 came to 270 nM.

`CC(=O)N1N=C(c2ccc([N+](=O)[O-])cc2)CC1c1ccc(C(=O)OCCn2c([N+](=O)[O-])cnc2C)cc1` (stereo not given) displayed an IC50 of 1750 nM.

`CC(=O)N1N=C(c2ccc(C)cc2)CC1c1ccc(C(=O)OC(C)Cn2c([N+](=O)[O-])cnc2C)cc1` (stereo not given) came in with an IC50 of 58100 nM.

System in a further data set: not listed separately
Briefly: Antiproliferative activity against mouse B16F10 cells after 12 hrs by MTT assay. The note with it: B16-F10, 12 h. The format is functional, cell-based.
As for `CS(=O)(=O)CCNCc1ccc(-c2ccc3ncnc(Nc4ccc(OCc5cccc(F)c5)c(Cl)c4)c3c2)o1` [LAPATINIB], the IC50 turned out to be 210 nM.

The compound `CC(=O)N1N=C(c2ccc([N+](=O)[O-])cc2)CC1c1ccc(C(=O)OCCn2c([N+](=O)[O-])cnc2C)cc1` (stereo not given) had an IC50 of 380 nM.

`CC(=O)N1N=C(c2ccc(C)cc2)CC1c1ccc(C(=O)OC(C)Cn2c([N+](=O)[O-])cnc2C)cc1` (stereo not given): the IC50 is greater than 100000 nM.

The target in the next data set is Epidermal growth factor receptor (Homo sapiens, UniProt P00533). Briefly: Inhibition of His-tagged EGFR cytoplasmic domain (645-1186 aa) (unknown origin) assessed as inhibition of autophosphorylation by TR-fluorometry. As to conditions: read-out: IC50.
Chain of Epidermal growth factor receptor (P00533 whole entry, the tested form may be a part): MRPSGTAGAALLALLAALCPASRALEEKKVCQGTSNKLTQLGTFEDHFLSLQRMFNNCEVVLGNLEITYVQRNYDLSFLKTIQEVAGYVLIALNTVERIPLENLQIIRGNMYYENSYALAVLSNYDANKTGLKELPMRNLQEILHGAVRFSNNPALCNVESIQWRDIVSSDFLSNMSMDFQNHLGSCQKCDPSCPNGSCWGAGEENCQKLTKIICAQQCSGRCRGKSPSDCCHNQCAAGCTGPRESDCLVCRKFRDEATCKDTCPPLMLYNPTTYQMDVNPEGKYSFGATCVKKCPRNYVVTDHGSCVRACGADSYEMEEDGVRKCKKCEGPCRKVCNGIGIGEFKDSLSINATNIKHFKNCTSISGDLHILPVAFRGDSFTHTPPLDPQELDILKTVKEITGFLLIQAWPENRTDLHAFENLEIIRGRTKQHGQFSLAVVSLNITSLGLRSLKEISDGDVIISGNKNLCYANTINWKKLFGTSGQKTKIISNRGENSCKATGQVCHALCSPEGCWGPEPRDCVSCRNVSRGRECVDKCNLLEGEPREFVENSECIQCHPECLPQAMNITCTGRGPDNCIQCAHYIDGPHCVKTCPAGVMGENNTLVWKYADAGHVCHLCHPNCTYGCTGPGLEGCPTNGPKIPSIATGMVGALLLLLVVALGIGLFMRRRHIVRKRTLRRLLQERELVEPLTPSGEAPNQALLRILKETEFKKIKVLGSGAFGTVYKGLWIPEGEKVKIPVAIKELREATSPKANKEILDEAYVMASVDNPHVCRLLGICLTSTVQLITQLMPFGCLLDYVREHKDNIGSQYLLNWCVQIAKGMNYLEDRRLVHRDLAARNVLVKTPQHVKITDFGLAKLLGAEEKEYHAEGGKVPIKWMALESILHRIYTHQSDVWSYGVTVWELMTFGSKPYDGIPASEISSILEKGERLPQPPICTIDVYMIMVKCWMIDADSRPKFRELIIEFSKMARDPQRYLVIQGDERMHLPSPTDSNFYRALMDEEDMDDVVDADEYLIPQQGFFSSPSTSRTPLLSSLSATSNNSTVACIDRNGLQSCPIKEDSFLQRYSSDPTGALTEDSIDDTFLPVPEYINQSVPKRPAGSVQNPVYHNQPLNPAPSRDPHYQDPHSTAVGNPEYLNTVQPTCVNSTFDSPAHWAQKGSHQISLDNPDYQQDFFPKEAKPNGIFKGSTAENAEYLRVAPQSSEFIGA
Turning to `CC(=O)N1N=C(c2ccc([N+](=O)[O-])cc2)CC1c1ccc(C(=O)OCCn2c([N+](=O)[O-])cnc2C)cc1` (stereo not given), the IC50 was determined as 0.6 µM.

In the case of `CC(=O)N1N=C(c2ccc(C)cc2)CC1c1ccc(C(=O)OC(C)Cn2c([N+](=O)[O-])cnc2C)cc1` (stereo not given), the IC50 is 25.6 µM.

The same data set, now with this note: read-out: pIC50 (converted).
Consider `CC(=O)N1N=C(c2ccc([N+](=O)[O-])cc2)CC1c1ccc(C(=O)OCCn2c([N+](=O)[O-])cnc2C)cc1` (stereo not given), for which the IC50 was 0.601 µM.

Regarding `CC(=O)N1N=C(c2ccc(C)cc2)CC1c1ccc(C(=O)OC(C)Cn2c([N+](=O)[O-])cnc2C)cc1` (stereo not given), the IC50 is 25.6 µM.

System in another data set: not listed separately
The experiment in a line: Cytotoxicity against human HEK293T cells for 24 hrs by MTT assay. The format is cell-based, HEK-293T.
Details: not given
The procedure, abridged:
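293T human kidney epithelial cells exposed to multiple concentrations and viability read by MTT.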
Compound `CS(=O)(=O)CCNCc1ccc(-c2ccc3ncnc(Nc4ccc(OCc5cccc(F)c5)c(Cl)c4)c3c2)o1` [LAPATINIB] had a CC50 at 24 h of 123 µM.

`CC(=O)N1N=C(c2ccc([N+](=O)[O-])cc2)CC1c1ccc(C(=O)OCCn2c([N+](=O)[O-])cnc2C)cc1` (stereo not given) registered a half-maximal cytotoxic concentration (CC50) at 24 h of 78.8 µM. This CC50 at 24 h lies about 1.6-fold lower than the previous one.

Source of the values: ChEMBL document CHEMBL3745647, “Design, synthesis and biological evaluation of pyrazolyl-nitroimidazole derivatives as potential EGFR/HER-2 kinase inhibitors” (Bioorg Med Chem Lett, 2016).
